# Assay outcomes from PubChem.
# The list is not random: actives were taken first. Their share in the collection is about 3.9%.
# HIF act – HIF pathway transcriptional activation; U2OS HRE-luciferase reporter, luminescence; normalized: DMSO 0%, desferrioxamine 100%; activation, % at 7.5 µM (by protocol); hit rate 0.32% among 300,000; AID 1910;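 active = mean activation of at least 10% of the iron chelator positive control signal, with at least half of replicates also reaching 10%; inconclusive = mean and replicate majority disagree about reaching 10%; inactive = mean and most replicates under 10%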
# AHR activator – human AHR activation; P35869; AHR-responsive luciferase reporter cells, luminescence; activation, % at 5 µM; hit rate 2.5% among 320,000; AID 2796; in the data active = activation above about 47%;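 also: 0% = vehicle wells and 100% = reference agonist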
# Target sequence (P35869 whole entry, looked up): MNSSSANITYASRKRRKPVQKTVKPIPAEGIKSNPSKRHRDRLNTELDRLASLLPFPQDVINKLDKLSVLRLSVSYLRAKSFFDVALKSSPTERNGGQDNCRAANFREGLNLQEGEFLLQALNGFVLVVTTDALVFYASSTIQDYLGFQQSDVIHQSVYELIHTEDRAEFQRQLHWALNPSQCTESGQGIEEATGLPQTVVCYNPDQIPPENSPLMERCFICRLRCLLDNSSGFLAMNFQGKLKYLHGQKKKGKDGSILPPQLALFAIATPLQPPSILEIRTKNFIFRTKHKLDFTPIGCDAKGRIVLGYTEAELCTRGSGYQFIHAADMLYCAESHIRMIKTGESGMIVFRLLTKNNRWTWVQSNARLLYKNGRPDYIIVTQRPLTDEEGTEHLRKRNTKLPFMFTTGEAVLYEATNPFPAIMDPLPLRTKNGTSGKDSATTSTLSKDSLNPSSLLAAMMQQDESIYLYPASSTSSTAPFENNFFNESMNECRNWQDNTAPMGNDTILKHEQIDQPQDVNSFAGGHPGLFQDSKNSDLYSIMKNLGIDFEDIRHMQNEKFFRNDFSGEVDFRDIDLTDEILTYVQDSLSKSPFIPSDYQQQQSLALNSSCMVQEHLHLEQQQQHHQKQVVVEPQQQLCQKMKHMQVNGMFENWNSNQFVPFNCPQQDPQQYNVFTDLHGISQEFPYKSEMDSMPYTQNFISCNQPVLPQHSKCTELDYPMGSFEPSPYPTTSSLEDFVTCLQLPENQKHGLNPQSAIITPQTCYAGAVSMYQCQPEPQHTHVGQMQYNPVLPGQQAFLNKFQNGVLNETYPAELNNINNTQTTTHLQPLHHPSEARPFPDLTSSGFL
# SR-BI uptake up – activators of SR-BI mediated HDL lipid uptake; CHO ldlA[mSR-BI] cells, DiI-HDL uptake fluorescence, 3 h; 100 = double the neutral-control signal; activation, % at 12.5 µM; hit rate 0.096% among 320,000; AID 504775;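 active = mean replicate activation of at least 60% and every replicate at or above 60%; inconclusive = mean or all-replicate condition met, but not both; inactive = mean below 60% and not all replicates reaching 60%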;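 also: 0% = median plate neutral-control signal and 100% = twice that signal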
#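 system = CHO ldlA[mSR-BI] cells, LDL receptor-null, SR-BI overexpressing | medium = Ham's F12 with 0.5% BSA, HEPES 25 mM, pH 7.4 | probe or stimulus = DiI-HDL 10 µg/mL | compound dosing = single-point compound dose | incubation = compound exposure 3 h, 37 °C | technique = DiI fluorescence, bottom read | read-out = cell-associated DiI fluorescence as measure of HDL uptake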
# ABCB6 inh MLPCN – blocks the human ABCB6 transporter. Q9NP58. K562-ABCB6 porphyrin accumulation, flow cytometry, 1 h; hits give low values. fluorescence ratio to DMSO, % at 10 µM. hit rate 0.19% among 360,000. AID 602162;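 active = fluorescence ratio to DMSO below 75%, the collection mean minus 3 SD; inconclusive = too few cells collected in the well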;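 also: signal is porphyrin accumulated inside mitochondria; 100% equals median channel fluorescence of DMSO control wells; lower ratio means ABCB6 inhibition with less porphyrin fluorescence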
# GAA850 FXN act – increases GAA850 frataxin promoter reporter activity; HEK293 lucGAA850 FXN promoter luciferase reporter, 24 h; percent of 10 µM SAHA response; activation, % at 6 µM; hit rate 0.56% among 360,000; AID 540364;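 active = activation above the average of all compounds screened plus 3 SD, cutoff fixed separately per campaign, cut at about 7.5% in these data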;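 also: 0% = DMSO wells and 100% = 10 µM SAHA wells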
# SR-BI DiI inh – inhibitors of mouse SR-BI mediated HDL lipid uptake; Q61009; ldlA[mSR-BI] CHO cells, DiI-HDL uptake fluorescence, 3 h; inhibition, % at 12.5 µM; hit rate 0.96% among 320,000; AID 488896;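 active = mean replicate inhibition of at least 70% and a set share of replicates each scoring 70 or more; inconclusive = meets just one of the two criteria; inactive = fails both criteria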;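 also: 0% = median of neutral control wells and 100% = median of positive control wells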
# The depositor's hits bear a star; ? = inconclusive; . = no result shown.
SMILES,HIF act,AHR activator,SR-BI uptake up,ABCB6 inh MLPCN,GAA850 FXN act,SR-BI DiI inh
COc1ccccc1N1CCN(CCCNC(=O)C2CCCN(c3ncnc4c3nc3n4CCCCC3)C2)CC1 (configuration not stated),134*,0,-40,107,-3,40
O=C(COC(=O)C1Cc2ccccc2CN1C(=O)c1ccccc1Cl)Nc1ccc(N2CCOCC2)cc1 (configuration not stated),0,4,-76,100,-1,76*
COc1cccc(-c2nnc(-c3ccc(C(F)(F)F)cc3)o2)c1,4,-3,-18,98,2,18
OCc1cn(-c2ccccc2)nc1-c1ccco1,4,0,-10,104,4,10
O=C(Nc1cc(Cl)ccc1-n1cncn1)c1cncc(Br)c1,-1,28,-2,97,0,2
CCn1c(CCNC(=O)c2ccc(C)cc2)nnc1SCc1ccc(Cl)c(Cl)c1,0,4,-19,95,2,19
COc1ccc2oc(C(=O)Nc3ccccn3)c(C)c2c1,0,72*,-17,99,1,16
COc1nc(-c2ccccc2)cc(-c2ccccc2)n1,0,63*,-35,89,-1,35
Cc1ccsc1/C=C1\CCc2ccccc2C1=O,-4,50*,18,99,-1,-18
COc1ccc(C(=O)NCc2nnc(SCC(=O)Nc3nc4ccccc4s3)o2)cc1,0,18,-2,102,-1,2
O=C(COC(=O)Cc1ccc(S(=O)(=O)N2CCCCC2)s1)Nc1ccc2c(c1)OCO2,25*,6,5,95,0,-5
CCC1CCc2sc(C(=O)O)cc2C1 (configuration not stated),65*,-1,33,98,0,-33
Nc1[nH]n(-c2ccccc2)c(=O)c1N=Nc1ccc2c(c1)OCO2,3,121*,.,93,3,.
COc1cc(-c2noc(C)c2/C=C/c2ccc(N)cc2)cc(OC)c1OC,3,71*,-36,98,-3,36
O=C(CSc1n[nH]c(-c2ccco2)n1)Nc1sc2c(c1C(=O)Nc1ccccc1)CCCC2,0,48*,-34,93,-1,34
COc1ccc(N(C)S(=O)(=O)c2cccc(C(=O)Nc3nc4ccccc4[nH]3)c2)cc1,-1,2,-35,93,1,35
Cc1c(C(=O)NCc2ccc3c(c2)OCO3)oc2ccc(S(=O)(=O)N3CCCCC3)cc12,0,-1,-42,91,-2,42
CCOc1ccccc1NC(=O)NC(=O)N(C)S(=O)(=O)c1ccc(C)cc1,0,64*,-26,90,-1,26
CCOc1ccc(C2C(C(=O)c3ccco3)=C(O)C(=O)N2CCCn2ccnc2)cc1OCC (configuration not stated),0,2,11,96,1,-11
Nc1nc(OCC2CCCCC2)c2[nH]cnc2n1,0,56*,12,97,1,-12
Cc1ccc(O)c(NC(=O)c2ccco2)c1,2,11,6,87,3,-6
CCN(CC(=O)NCc1ccc(Cl)cc1)S(=O)(=O)c1ccc(F)cc1,1,6,7,98,2,-7
Cc1c(O)ccc(/C=N/Nc2ncccc2[N+](=O)[O-])c1O,8,7,6,106,1,-6
CN1/C(=C\C=Nc2ccc3ccccc3c2)C(C)(C)c2ccccc21,.,55*,.,106,0,17
CC(=O)c1c(C)[nH]c(C(=O)Nc2cc(C)cc(C)c2)c1C,0,-2,-83,106,6,83*
SMILES,HIF act,AHR activator,SR-BI uptake up,ABCB6 inh MLPCN,GAA850 FXN act,SR-BI DiI inh
NC(=O)CCn1c(C(=O)c2cccc([N+](=O)[O-])c2)c2ccccc2[n+]1[O-],0,57*,17,99,-2,-17
FC(F)(F)c1cccc(NC(=S)NNC(=S)Nc2ccc(Cl)cc2)c1,0,0,.,.,.,.
Cn1c(Cn2c(=O)sc3ccccc32)nnc1SCC(=O)Nc1ccc2c(c1)OCO2,0,59*,0,100,0,0
CCn1c(SCC(=O)Nc2nc(C)c(C)s2)nc2cccnc21,-1,52*,-6,84,2,6
COc1ccc(CCN2C(=O)CC(NCc3ccc4c(c3)OCO4)C2=O)cc1OC (configuration not stated),0,5,.,97,1,.
CCOCCCNC(=S)N1CCCN(c2nc3cc(C)cc(C)c3cc2C#N)CC1,-1,2,-45,94,-1,45
